{"source": "ChEMBL document CHEMBL1177643", "about": "“Synthesis, DNA-binding ability and anticancer activity of benzothiazole/benzoxazole-pyrrolo[2,1-c][1,4]benzodiazepine conjugates” (Bioorg Med Chem, 2010)", "key": {"A-375 [1]": {"tested_on": "A-375", "assay": "Induction of apoptosis in human A375 cells at 2 uM", "assay_type": "functional, cell-based", "method_in_brief": "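A375 melanoma cells (5 × 10⁵ per 60 mm dish) grown 24 h, then exposed to 2 μM compound (final) for 24 h; DMSO-treated cells as control. Cells harvested with trypsin–EDTA, fixed in ice-cold 70% ethanol, treated with RNase A, and stained with propidium iodide. DNA content of 20,000 events read by flow cytometry; sub-G1 (G0) area taken as apoptotic.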"}, "A-375 [2]": {"tested_on": "A-375", "assay": "Cell cycle arrest in human A375 cells assessed as accumulation at G2/M phase at 0.5 uM after 24 hrs using propidium iodide staining by flow cytometry", "assay_type": "functional", "method_in_brief": "(§1)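 A375 cells (5×10^5) grown 24 h, then exposed to compound 24 h (DMSO control). Trypsin–EDTA harvest, fixed in ice-cold 70% ethanol at 4 °C 30 min, RNase A 37 °C 30 min, propidium iodide staining. DNA content measured by flow cytometry on 20,000 events, gated as sub-G1/G0, G1, S and G2/M.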"}, "A-375 [3]": {"tested_on": "A-375", "assay": "Cell cycle arrest in human A375 cells assessed as accumulation at G0/G1 phase at 0.5 uM after 24 hrs using propidium iodide staining by flow cytometry", "assay_type": "functional", "method_in_brief": "as §1"}, "A-375 [4]": {"tested_on": "A-375", "assay": "Cell cycle arrest in human A375 cells assessed as accumulation at G0 phase at 1 uM after 24 hrs using propidium iodide staining by flow cytometry", "assay_type": "functional", "method_in_brief": "as §1"}, "A-375 [5]": {"tested_on": "A-375", "assay": "Cell cycle arrest in human A375 cells assessed as accumulation at G2/M phase at 1 uM after 24 hrs using propidium iodide staining by flow cytometry", "assay_type": "functional", "method_in_brief": "as §1"}, "A-375 [6]": {"tested_on": "A-375", "assay": "Cell cycle arrest in human A375 cells assessed as accumulation at G0/G1 phase at 1 uM after 24 hrs using propidium iodide staining by flow cytometry", "assay_type": "functional", "method_in_brief": "as §1"}, "A-375 [7]": {"tested_on": "A-375", "assay": "Cell cycle arrest in human A375 cells assessed as accumulation at sub-G0 phase at 0.5 uM after 24 hrs using propidium iodide staining by flow cytometry", "assay_type": "functional", "method_in_brief": "as §1"}, "A-375 [8]": {"tested_on": "A-375", "assay": "Cell cycle arrest in human A375 cells assessed as accumulation at sub-G0 phase at 1 uM after 24 hrs using propidium iodide staining by flow cytometry", "assay_type": "functional", "method_in_brief": "as §1"}, "HT-29 [9]": {"tested_on": "HT-29", "assay": "Antitumor activity against human HT-29 cells xenografted in SCID mouse assessed as reduction tumor volume at 15 mg/kg, ip measured on day 1", "assay_type": "functional", "details": "route intraperitoneal", "method_in_brief": "(§2)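 HT29 xenografts in scid mice; dosing ip on days 1, 5 and 9 (q4d), 5 or 10 mg/kg per dose (total 15 or 30 mg/kg); vehicle control group. Tumour volume, body weight and toxicity followed for 35 days. Relative tumour volume = volume on given day / volume on day 1; T/C = mean RTV treated / mean RTV control.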"}, "HT-29 [10]": {"tested_on": "HT-29", "assay": "Antitumor activity against human HT-29 cells xenografted in SCID mouse assessed as reduction tumor volume at 30 mg/kg, ip measured on day 1", "assay_type": "functional", "details": "route intraperitoneal", "method_in_brief": "as §2"}, "HT-29 [11]": {"tested_on": "HT-29", "assay": "Antitumor activity against human HT-29 cells xenografted in SCID mouse assessed as reduction tumor volume at 15 mg/kg, ip measured on day 5", "assay_type": "functional", "details": "route intraperitoneal", "method_in_brief": "as §2"}, "HT-29 [12]": {"tested_on": "HT-29", "assay": "Antitumor activity against human HT-29 cells xenografted in SCID mouse assessed as reduction tumor volume at 30 mg/kg, ip measured on day 9", "assay_type": "functional", "details": "route intraperitoneal", "method_in_brief": "as §2"}, "HT-29 [13]": {"tested_on": "HT-29", "assay": "Antitumor activity against human HT-29 cells xenografted in SCID mouse assessed as reduction tumor volume at 15 mg/kg, ip measured on day 17", "assay_type": "functional", "details": "route intraperitoneal", "method_in_brief": "as §2"}, "HT-29 [14]": {"tested_on": "HT-29", "assay": "Antitumor activity against human HT-29 cells xenografted in SCID mouse assessed as reduction tumor volume at 15 mg/kg, ip measured on day 21", "assay_type": "functional", "details": "route intraperitoneal", "method_in_brief": "as §2"}, "HT-29 [15]": {"tested_on": "HT-29", "assay": "Antitumor activity against human HT-29 cells xenografted in SCID mouse assessed as reduction tumor volume at 15 mg/kg, ip measured on day 25", "assay_type": "functional", "details": "route intraperitoneal", "method_in_brief": "as §2"}, "HT-29 [16]": {"tested_on": "HT-29", "assay": "Antitumor activity against human HT-29 cells xenografted in SCID mouse assessed as reduction tumor volume at 30 mg/kg, ip measured on day 25", "assay_type": "functional", "details": "route intraperitoneal", "method_in_brief": "as §2"}, "HT-29 [17]": {"tested_on": "HT-29", "assay": "Antitumor activity against human HT-29 cells xenografted in SCID mouse assessed as reduction tumor volume at 15 mg/kg, ip measured on day 28", "assay_type": "functional", "details": "route intraperitoneal", "method_in_brief": "as §2"}, "HT-29 [18]": {"tested_on": "HT-29", "assay": "Antitumor activity against human HT-29 cells xenografted in SCID mouse assessed as reduction tumor volume at 30 mg/kg, ip measured on day 28", "assay_type": "functional", "details": "route intraperitoneal", "method_in_brief": "as §2"}, "HT-29 [19]": {"tested_on": "HT-29", "assay": "Antitumor activity against human HT-29 cells xenografted in SCID mouse assessed as reduction tumor volume at 15 mg/kg, ip measured on day 32", "assay_type": "functional", "details": "route intraperitoneal", "method_in_brief": "as §2"}, "HT-29 [20]": {"tested_on": "HT-29", "assay": "Antitumor activity against human HT-29 cells xenografted in SCID mouse assessed as reduction tumor volume at 30 mg/kg, ip measured on day 32", "assay_type": "functional", "details": "route intraperitoneal", "method_in_brief": "as §2"}, "HT-29 [21]": {"tested_on": "HT-29", "assay": "Antitumor activity against human HT-29 cells xenografted in SCID mouse assessed as reduction tumor volume at 15 mg/kg, ip measured on day 35", "assay_type": "functional", "details": "route intraperitoneal", "method_in_brief": "as §2"}, "HT-29 [22]": {"tested_on": "HT-29", "assay": "Antitumor activity against human HT-29 cells xenografted in SCID mouse assessed as reduction tumor volume at 30 mg/kg, ip measured on day 35", "assay_type": "functional", "details": "route intraperitoneal", "method_in_brief": "as §2"}}, "note": "Values joined by “and” are separate entries in the source; they are usually repeats but may differ in a detail not shown here. Equal values may be shown once.", "data": [{"molecule": "COc1cc(-c2nc3ccccc3s2)ccc1OCCCCCOc1cc2c(cc1OC)C(=O)N1CCC[C@H]1C=N2", "values": [{"measurement": "Activity", "setting": "A-375 [1]", "value": "Dose-dependent effect"}, {"measurement": "Activity", "setting": "A-375 [2]", "value": 15.96, "unit": "%"}, {"measurement": "Activity", "setting": "A-375 [3]", "value": 67.08, "unit": "%"}, {"measurement": "Activity", "setting": "A-375 [4]", "value": 2.7, "unit": "%"}, {"measurement": "Activity", "setting": "A-375 [5]", "value": 20.32, "unit": "%"}, {"measurement": "Activity", "setting": "A-375 [6]", "value": 64.26, "unit": "%"}, {"measurement": "Activity", "setting": "A-375 [7]", "value": 2.13, "unit": "%"}, {"measurement": "Activity", "setting": "A-375 [8]", "value": 2.7, "unit": "%"}, {"measurement": "T/C", "setting": "HT-29 [9]", "value": 1, "unit": "%"}, {"measurement": "T/C", "setting": "HT-29 [10]", "value": 1, "unit": "%"}, {"measurement": "T/C", "setting": "HT-29 [11]", "value": "0.65% and 0.62%"}, {"measurement": "T/C", "setting": "HT-29 [12]", "value": 0.78, "unit": "%"}, {"measurement": "T/C", "setting": "HT-29 [13]", "value": "0.65% and 0.28%"}, {"measurement": "T/C", "setting": "HT-29 [14]", "value": "0.65% and 0.2%"}, {"measurement": "T/C", "setting": "HT-29 [15]", "value": "0.72% and 0.2%"}, {"measurement": "T/C", "setting": "HT-29 [16]", "value": 0.67, "unit": "%"}, {"measurement": "T/C", "setting": "HT-29 [17]", "value": "0.73% and 0.18%"}, {"measurement": "T/C", "setting": "HT-29 [18]", "value": 0.75, "unit": "%"}, {"measurement": "T/C", "setting": "HT-29 [19]", "value": "0.76% and 0.16%"}, {"measurement": "T/C", "setting": "HT-29 [20]", "value": 0.76, "unit": "%"}, {"measurement": "T/C", "setting": "HT-29 [21]", "value": "0.82% and 0.14%"}, {"measurement": "T/C", "setting": "HT-29 [22]", "value": 0.68, "unit": "%"}]}]}
